Assay outcomes: PubChem, several laboratories
Only some compounds are listed: those with a hit (about 1.4% of all), similar ones and a draw of the others.
TNAP act hi DEA: TNAP activators at high phosphate acceptor level, primary screen, biochemical, luminescence, uHTS | Alkaline phosphatase, tissue-nonspecific isozyme (Homo sapiens), P05186 | purified TNAP, CDP-star luminescence, 1 M DEA, 30 min; active compounds read high; 0 = EDTA background, 1 = DMSO-only activity | activation factor at 20 µM | 200,000 tested, under 10 active | AID 1136, 2008;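 active means activation factor at least 2 at 20 µM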
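Measured by: Luminescent substrate turnover signal | Test system: Human TNAP | Input: TNAP 1/800 final | Dosing: 20 µM single point | Schedule: 30 min, room temperature | Controls: EDTA wells as negative control, DMSO wells as positive control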
CHT block: inhibitors of human choline transporter CHT | B-score at 10 µM | CHT-expressing cells, membrane potential dye, choline response; active compounds read low | AID 488975, 2010 | High affinity choline transporter 1 (Homo sapiens), Q9GZV3 | 310,000 tested, 0.86% active;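 active means B-score over 3 SD under the library average, and starting fluorescence ratio not unusually high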;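 further: choline stimulus applied at its EC90 after an EC20 pre-addition; B-score computed on integrated fluorescence ratio after choline addition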
Target sequence (Q9GZV3 whole entry, looked up): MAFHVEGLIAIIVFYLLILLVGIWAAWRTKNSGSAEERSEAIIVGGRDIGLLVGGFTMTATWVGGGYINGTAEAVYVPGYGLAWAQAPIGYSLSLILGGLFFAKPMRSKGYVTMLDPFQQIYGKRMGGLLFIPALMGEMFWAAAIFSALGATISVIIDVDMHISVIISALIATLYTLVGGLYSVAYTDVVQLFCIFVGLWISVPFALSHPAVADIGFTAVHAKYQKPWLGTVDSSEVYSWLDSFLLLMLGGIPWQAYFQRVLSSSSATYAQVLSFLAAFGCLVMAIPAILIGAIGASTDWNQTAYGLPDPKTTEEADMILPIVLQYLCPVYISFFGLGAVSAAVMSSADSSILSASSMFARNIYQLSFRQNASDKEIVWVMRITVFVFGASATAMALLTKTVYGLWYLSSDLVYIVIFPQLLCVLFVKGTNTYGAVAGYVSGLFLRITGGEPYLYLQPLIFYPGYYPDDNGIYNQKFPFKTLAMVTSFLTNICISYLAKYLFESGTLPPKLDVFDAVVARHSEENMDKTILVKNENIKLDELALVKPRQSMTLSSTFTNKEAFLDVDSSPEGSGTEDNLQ
CHT allo act: CHT positive allosteric modulators, primary screen, cell-based, membrane potential dye, choline EC20 | High affinity choline transporter 1 (Homo sapiens), Q9GZV3 | CHT-expressing cells; active compounds read high; LV-AA mutant CHT in HEK293 cells | B-score at 10 µM | 310,000 tested, 0.49% active | AID 488977, 2010;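 active means initial fluorescence not abnormally high and integrated response B-score, plate-corrected, over 3 SD above library mean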
ABCB6 inh 2: ABCB6 transporter inhibitors, primary screen, K562-ABCB6 cells, flow cytometry, MLPCN library; K562-ABCB6 porphyrin accumulation, 1 h; active compounds read low; fluorescence ratio to DMSO, % at 10 µM; 360,000 tested, 0.19% active; AID 602162, 2011;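 active means fluorescence ratio to DMSO below 75%, the collection mean minus 3 SD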;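 further: signal is porphyrin accumulated inside mitochondria; 100% equals median channel fluorescence of DMSO control wells; lower ratio means ABCB6 inhibition with less porphyrin fluorescence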
TNAP inh no acc: human TNAP enzyme inhibitors, primary screen, biochemical, luminescent, no phosphate acceptor, uHTS. 200,000 tested, 0.26% active. inhibition, % at 20 µM. purified TNAP, CDP-star luminescence, 30 min. AID 1012, 2008. Alkaline phosphatase, tissue-nonspecific isozyme (Homo sapiens), P05186;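 active means tissue-nonspecific alkaline phosphatase inhibition above about 50% at 20 µM in the single-dose screen, limit read from the data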;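 further: 0% = DMSO negative control and 100% = EDTA positive control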
TNAP inh hi DEA: human TNAP enzyme inhibitors, primary screen, biochemical, luminescent, high phosphate acceptor level, uHTS | Alkaline phosphatase, tissue-nonspecific isozyme (Homo sapiens), P05186 | purified TNAP, CDP-star luminescence, 1 M DEA | inhibition, % at 20 µM | 200,000 tested, 0.03% active | AID 1135, 2008;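 active means over 50% inhibition of tissue-nonspecific alkaline phosphatase at 20 µM in the single-dose screen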;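 further: plate controls were DMSO wells for no effect and EDTA-quenched wells as full inhibition for full effect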
CHT act confirm: CHT activators, confirmation, cell-based, membrane potential dye, duplicate. shares compounds with CHT allo act. CHT-expressing cells, membrane potential dye fluorescence (FDSS); % of choline EC20–EC90 response window; HEK293 expressing CHT LV-AA mutant; choline added at its EC20. activation, % at 10 µM. 2,500 tested, 91% active. AID 504833, 2011;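 active means primary screen active, with duplicate mean activation above negative control mean plus 3 SD, cut at about 11% in these data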
HEK293 MP dye: membrane potential response in parental HEK293 cells, counter-screen for CHT activator project, cell-based, membrane potential dye | ratio readout change at 10 µM, hits read low | 2,500 tested, 62% active | shares compounds with CHT allo act | AID 623908, 2012 | membrane potential dye fluorescence (FDSS); measured after EC20 choline addition;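 active means duplicate-averaged ratio beyond 3 SD from buffer wells, up or down, though filed actives are nearly all decreases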
Numbers without * were called inactive; i = inactive; nt = not tested or not shown.

SMILES	TNAP act hi DEA	CHT block	CHT allo act	ABCB6 inh 2	TNAP inh no acc	TNAP inh hi DEA	CHT act confirm	HEK293 MP dye
N=c1n(CCO)c2ccccc2n1CCN1CCCCC1	1.1	i	i	97	-13	-6	35*	-34*
Cc1ccc(S(=O)(=O)NC(CC(=O)O)c2cccs2)cc1 (configuration not stated)	nt	i	i	98	nt	nt	nt	nt
CCOCCCN1CC(=O)N2[C@@H](Cc3c([nH]c4ccccc34)C2(C)C)C1=O	nt	i	i	96	nt	nt	nt	nt
NCCCC[C@H]1CN=C(N)N1CCC12CC3CC(CC(C3)C1)C2	nt	i	8.5*	87	nt	nt	54*	-58*
COC(=O)c1ccc(CSc2nc3ccccc3c(=O)n2-c2ccccc2)o1	1	i	8.6*	97	-2	-2	19*	i
CCn1c(C)[n+](CCOCC[n+]2c(C)n(CC)c3cc(Cl)c(Cl)cc32)c2cc(Cl)c(Cl)cc21	1	i	6.7*	95	-2	-3	31*	-49*
CCOCCCn1c(=NC(C)=O)c(C(=O)OCC)cc2c(=O)n3ccccc3nc21	1.1	i	i	93	-13	-6	17*	-42*
COc1ccccc1C(CNc1ncnc2sc(C)c(C)c12)N(C)C (configuration not stated)	nt	i	i	100	nt	nt	54*	-52*
COC(=O)c1ccc(C)c(NS(=O)(=O)c2ccc(C)c([N+](=O)[O-])c2)c1	1	i	i	93	-5	-4	nt	nt
N#CCC(C(=O)c1cccnc1)c1ccccc1 (configuration not stated)	nt	nt	nt	94	nt	nt	nt	nt
c1cncc(Nc2nc(-c3cccnc3)cs2)c1	1.1	i	6.9*	98	-12	-6	43*	-45*
CC(C)(C)N1C(=O)c2ccc(C(=O)Nc3cc(C(=O)O)cc(C(=O)O)c3)cc2C1=O	nt	i	i	99	nt	nt	nt	nt
Cc1ccc2c(c1)sc1nc(=O)ccn12	nt	i	i	92	nt	nt	40*	-38*
CC(NC(=O)Cc1ccc(S(=O)(=O)N2CCOCC2)s1)c1ccc(Br)cc1 (configuration not stated)	nt	nt	nt	102	nt	nt	nt	nt
CC[N+](CC)(CC#Cc1ccccc1)CC#Cc1ccccc1	nt	i	7.7*	98	nt	nt	49*	i
CN1CCN(C(=O)c2cc(Cl)ccc2Cl)CC1	1	i	i	99	-10	-4	nt	nt
COc1ccc(/C=C2\Oc3cc(OCC(N)=O)ccc3C2=O)cc1OC	nt	i	6.2*	101	nt	nt	46*	-37*
COc1ccccc1CN(C(=O)Cc1cccs1)C(C(=O)NC1CCCC1)c1ccncc1 (configuration not stated)	1	i	i	99	-12	-4	0	i
Cc1cc(N2CCN(CC(O)C(F)(F)F)CC2)c2ccccc2n1 (configuration not stated)	nt	i	i	96	nt	nt	72*	-72*
CCCCc1ccc(CC(=O)Nc2cc(S(=O)(=O)N3CCOCC3)ccc2O)cc1	nt	nt	nt	97	nt	nt	nt	nt
O=C(c1ccccc1-c1ccccc1)N1CCN(c2ccccn2)CC1	1	i	i	102	-9	-4	38*	i
Cc1nnc(N2C(=O)C(=O)/C(=C(/O)c3ccc4c(c3)OCCO4)C2c2cccc([N+](=O)[O-])c2)s1 (configuration not stated)	nt	nt	nt	91	nt	nt	nt	nt
NS(=O)(=O)c1ccc(NC(=O)c2ccc3nccnc3c2)cc1	nt	i	7.5*	100	nt	nt	39*	-27*
Cn1c(=O)c(Nc2ccc(Cl)cc2)c2c3c(cccc31)C(=O)c1ccccc1-2	0.8	i	i	nt	17	21	nt	nt
CCCCCCCCCC[N+](C)(C)CC/C=C1/c2ccccc2Sc2ccc(Cl)cc21	nt	i	8.2*	103	nt	nt	-1	-47*
SMILES	TNAP act hi DEA	CHT block	CHT allo act	ABCB6 inh 2	TNAP inh no acc	TNAP inh hi DEA	CHT act confirm	HEK293 MP dye
COc1ccc(-n2c(O)cnc2Nc2nc(C)cc(C)n2)cc1OC	1	i	7.2*	102	-12	-4	28*	-48*
CCOC(=O)c1cc(NC(=O)Nc2cc(C)ccn2)c(C)nc1C	0.9	i	i	96	7	9	nt	nt
COc1ccc(-c2c(C(F)(F)F)nn(C)c2NC(=O)c2ccco2)cc1	nt	i	i	104	nt	nt	nt	nt
COc1ccc(N(CC(=O)Nc2ccc(C)cn2)S(=O)(=O)c2c(C)noc2C)cc1	1	i	6.6*	94	4	0	7	i
CCCc1nc2c(C)ccc(C)c2c(N)c1CC	1	i	i	113	4	0	55*	-52*
Cc1cc(C)nc(N2C(=O)CC(Cc3ccc(Cl)cc3)C2=O)n1 (configuration not stated)	1.1	i	i	98	-11	-6	nt	nt
COc1ccc(-c2[nH]ncc2CNCc2cc(C)n(C)n2)c(F)c1	1.1	i	7.8*	93	68*	-7	45*	-60*
Cc1ccc(F)cc1C(=O)N1CCCCC1c1cc(C(=O)Nc2cccc(C#N)c2)no1 (configuration not stated)	nt	nt	nt	100	nt	nt	nt	nt
Cc1cc(C)nc(-n2nc(C)c3c(C(F)(F)F)cc(=O)[nH]c32)n1	1	i	i	96	1	0	nt	nt
Cc1c[n+]([O-])cc(C)c1[N+](=O)[O-]	nt	nt	nt	101	nt	nt	nt	nt
COc1ccc(N2C(=O)/C(=C\c3ccco3)N=C2SCC(=O)N(C(C)C)C(C)C)cc1Cl	1	i	i	89	-13	1	13*	i
CC(C)C[C@H]1CN=C(Nc2ccccc2)N1CCC1CCCCC1	nt	i	i	99	nt	nt	nt	nt
COc1ccc(NS(=O)(=O)c2ccc(/C=C/C(=O)O)cc2)cc1S(=O)(=O)N1CCOCC1	nt	i	i	98	nt	nt	nt	nt
